In series [1] the test system is C. parvum. Nature of the series: Cytopathic effect. Particulars: for EC50: read-out: Cp CPE EC50, C. parvum, HCT-8, 48 h. Type of series: cell-based, Cryptosporidium parvum. Put shortly:
(§1)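 HCT-8 cells were grown at 37 °C, 5% CO2 in RPMI-1640 with 10% heat-inactivated FBS. Oocysts were excysted in 10 mM HCl/HBSS for 10 min at 37 °C, then in 2 mM sodium taurocholate in L-15/UltraCULTURE medium for 5 min. Infected cells were seeded onto pre-spotted compound (10-point, 3-fold dilution; DMSO and reference-inhibitor controls) and incubated 48 h. Cells were then lysed for a viability read-out, and concentration-response curves were fitted.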
(In general: Protection from cytopathic effect is a common read-out in antiviral testing.)

The test system of series [2] is C. hominis. The series is described as follows: Cytopathic effect. Type of series: cell-based, Cryptosporidium hominis. The conditions noted are these: HCT-8, 48 h, read-out: Ch CPE EC50. Put shortly:
as §1

In series [3] the target is T1, CpPI(4)K (Cryptosporidium parvum, UniProt Q5CVD3).
T1 sequence (Q5CVD3 1-1114): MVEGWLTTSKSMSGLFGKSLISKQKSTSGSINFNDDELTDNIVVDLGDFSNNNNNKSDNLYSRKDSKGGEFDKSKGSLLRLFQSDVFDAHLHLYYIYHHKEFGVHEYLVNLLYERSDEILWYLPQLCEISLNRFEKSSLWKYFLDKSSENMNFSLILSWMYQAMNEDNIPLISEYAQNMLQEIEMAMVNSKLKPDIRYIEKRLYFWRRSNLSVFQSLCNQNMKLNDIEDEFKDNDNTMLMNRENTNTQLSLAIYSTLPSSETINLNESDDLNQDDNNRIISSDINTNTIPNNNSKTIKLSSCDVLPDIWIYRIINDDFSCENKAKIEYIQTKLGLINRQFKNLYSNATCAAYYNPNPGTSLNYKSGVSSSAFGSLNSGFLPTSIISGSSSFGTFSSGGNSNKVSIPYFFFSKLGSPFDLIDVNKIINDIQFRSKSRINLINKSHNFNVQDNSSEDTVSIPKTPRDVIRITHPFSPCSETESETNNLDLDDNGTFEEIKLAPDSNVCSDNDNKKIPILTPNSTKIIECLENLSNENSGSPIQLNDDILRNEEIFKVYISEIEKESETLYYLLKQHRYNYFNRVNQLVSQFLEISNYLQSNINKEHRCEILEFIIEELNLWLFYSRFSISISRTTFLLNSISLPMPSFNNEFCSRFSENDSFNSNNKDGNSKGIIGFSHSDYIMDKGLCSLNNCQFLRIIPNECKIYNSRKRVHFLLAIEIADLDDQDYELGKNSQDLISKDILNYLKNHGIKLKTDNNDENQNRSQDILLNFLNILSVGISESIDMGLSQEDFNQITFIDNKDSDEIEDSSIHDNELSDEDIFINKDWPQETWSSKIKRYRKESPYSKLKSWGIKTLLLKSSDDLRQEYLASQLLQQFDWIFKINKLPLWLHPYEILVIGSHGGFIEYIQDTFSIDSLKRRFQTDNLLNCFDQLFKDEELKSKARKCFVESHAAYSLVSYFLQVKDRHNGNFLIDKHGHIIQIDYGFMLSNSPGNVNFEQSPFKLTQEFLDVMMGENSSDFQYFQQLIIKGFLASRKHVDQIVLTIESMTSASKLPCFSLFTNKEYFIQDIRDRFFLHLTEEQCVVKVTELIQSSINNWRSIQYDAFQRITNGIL
The series is described as follows: PI. Type of series: biochemical, C. parvum. The conditions noted are these: CpPI(4)K IC50, 3 μM ATP. In outline: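 Enzyme was pre-incubated with compound for 5 min at room temperature. The reaction was started with substrate mix at twice final strength (PI, ATP, Tris-HCl pH 7.5, DTT, 0.05% Triton X-100, MnCl2) and run 50 min at room temperature. ADP was measured by ADP-Glo luminescence. IC50s came from in-plate duplicate 10-point 3-fold dilutions, with DMSO and reference-inhibitor controls. The C. parvum enzymes (wild type and mutants) were full-length proteins expressed from baculovirus in Sf21 cells.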

Series [4] can be described thus: PAMPA. Type of series: in vitro ADME. In general terms: In PAMPA a lipid-coated filter parts donor from acceptor wells.
Series [5] in a line: Liver microsomes metabolic stability. Type of series: in vitro ADME. The conditions noted are these: mouse. In outline: (§2)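 Test compound was incubated with liver microsomes or hepatocytes of each species, and parent depletion was quantified by LC-MS/MS. From this, in vitro half-life and intrinsic clearance were derived, along with predicted metabolic clearance and hepatic extraction ratio.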
(Microsomes from liver hold many membrane-bound enzymes, among them those of drug oxidation.)

Series [6] can be described thus: Hepatocytes metabolic stability. Type of series: in vitro ADME. Particulars: dog. Put shortly:
as §2

The nature of series [7]: Hepatocytes metabolic stability. Type of series: in vitro ADME. The conditions noted are these: human. In outline:
as §2

Series [8] can be described thus: Plasma stability. Type of series: in vitro ADME. Particulars: mouse. In outline: (§3)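 Test compound was added to plasma and incubated at 37 °C in a shaking water bath, with samples taken at sequential timepoints. Samples were quenched with ice-cold acetonitrile and analysed by LC-MS/MS, and half-life was calculated from the depletion rate.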
A short description of series [9]: Plasma stability. Type of series: in vitro ADME. Particulars: human. In outline:
as §3

Series [10] in a line: Plasma protein binding. Type of series: in vitro ADME. The conditions noted are these: dog.
A short description of series [11]: Plasma protein binding. Type of series: in vitro ADME. Particulars: human.
The target in series [12] is CYP2D6 (Homo sapiens, UniProt P10635). The series is described as follows: CYP450 reversible inhibition. Type of series: in vitro ADME.
Chain of CYP2D6 (P10635 whole entry): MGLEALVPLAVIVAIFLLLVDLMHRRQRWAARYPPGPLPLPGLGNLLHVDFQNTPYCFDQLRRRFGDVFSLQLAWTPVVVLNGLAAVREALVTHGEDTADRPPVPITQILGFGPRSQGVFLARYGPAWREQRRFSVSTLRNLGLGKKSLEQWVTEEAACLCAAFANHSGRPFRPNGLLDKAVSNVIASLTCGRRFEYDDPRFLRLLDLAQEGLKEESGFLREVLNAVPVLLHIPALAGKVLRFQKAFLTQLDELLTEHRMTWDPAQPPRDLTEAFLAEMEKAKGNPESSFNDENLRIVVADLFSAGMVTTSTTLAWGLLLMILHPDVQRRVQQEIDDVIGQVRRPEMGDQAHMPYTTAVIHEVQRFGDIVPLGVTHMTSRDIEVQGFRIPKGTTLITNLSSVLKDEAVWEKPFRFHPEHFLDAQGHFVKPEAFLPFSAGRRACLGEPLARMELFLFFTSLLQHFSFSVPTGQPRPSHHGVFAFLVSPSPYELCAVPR
The target of series [13] is CYP2C9 (Homo sapiens, UniProt P11712). The series is described as follows: CYP450 reversible inhibition. Type of series: in vitro ADME.
Chain of CYP2C9 (P11712 whole entry): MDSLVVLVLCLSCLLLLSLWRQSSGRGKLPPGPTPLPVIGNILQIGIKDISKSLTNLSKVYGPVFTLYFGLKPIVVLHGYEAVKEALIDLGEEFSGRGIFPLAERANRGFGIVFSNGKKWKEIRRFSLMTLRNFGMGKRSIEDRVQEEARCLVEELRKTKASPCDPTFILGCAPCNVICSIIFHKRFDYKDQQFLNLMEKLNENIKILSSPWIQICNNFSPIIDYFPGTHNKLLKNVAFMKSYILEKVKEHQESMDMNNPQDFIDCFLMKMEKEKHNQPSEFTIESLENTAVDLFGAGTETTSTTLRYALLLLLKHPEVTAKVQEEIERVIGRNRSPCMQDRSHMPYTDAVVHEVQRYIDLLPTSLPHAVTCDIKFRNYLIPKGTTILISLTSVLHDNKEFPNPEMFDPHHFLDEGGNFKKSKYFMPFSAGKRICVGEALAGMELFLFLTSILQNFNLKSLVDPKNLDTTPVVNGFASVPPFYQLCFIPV
Series [14] deals with hERG potassium channel (Homo sapiens, UniProt Q12809). The series is described as follows: hERG Q-Patch. Type of series: cell-based. Put shortly: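 hERG potassium current was recorded at near-physiological temperature in stably transfected mammalian cells expressing hERG. The test compound was applied as a 4-point dose response spanning 1–30.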
Chain of hERG potassium channel (Q12809 whole entry): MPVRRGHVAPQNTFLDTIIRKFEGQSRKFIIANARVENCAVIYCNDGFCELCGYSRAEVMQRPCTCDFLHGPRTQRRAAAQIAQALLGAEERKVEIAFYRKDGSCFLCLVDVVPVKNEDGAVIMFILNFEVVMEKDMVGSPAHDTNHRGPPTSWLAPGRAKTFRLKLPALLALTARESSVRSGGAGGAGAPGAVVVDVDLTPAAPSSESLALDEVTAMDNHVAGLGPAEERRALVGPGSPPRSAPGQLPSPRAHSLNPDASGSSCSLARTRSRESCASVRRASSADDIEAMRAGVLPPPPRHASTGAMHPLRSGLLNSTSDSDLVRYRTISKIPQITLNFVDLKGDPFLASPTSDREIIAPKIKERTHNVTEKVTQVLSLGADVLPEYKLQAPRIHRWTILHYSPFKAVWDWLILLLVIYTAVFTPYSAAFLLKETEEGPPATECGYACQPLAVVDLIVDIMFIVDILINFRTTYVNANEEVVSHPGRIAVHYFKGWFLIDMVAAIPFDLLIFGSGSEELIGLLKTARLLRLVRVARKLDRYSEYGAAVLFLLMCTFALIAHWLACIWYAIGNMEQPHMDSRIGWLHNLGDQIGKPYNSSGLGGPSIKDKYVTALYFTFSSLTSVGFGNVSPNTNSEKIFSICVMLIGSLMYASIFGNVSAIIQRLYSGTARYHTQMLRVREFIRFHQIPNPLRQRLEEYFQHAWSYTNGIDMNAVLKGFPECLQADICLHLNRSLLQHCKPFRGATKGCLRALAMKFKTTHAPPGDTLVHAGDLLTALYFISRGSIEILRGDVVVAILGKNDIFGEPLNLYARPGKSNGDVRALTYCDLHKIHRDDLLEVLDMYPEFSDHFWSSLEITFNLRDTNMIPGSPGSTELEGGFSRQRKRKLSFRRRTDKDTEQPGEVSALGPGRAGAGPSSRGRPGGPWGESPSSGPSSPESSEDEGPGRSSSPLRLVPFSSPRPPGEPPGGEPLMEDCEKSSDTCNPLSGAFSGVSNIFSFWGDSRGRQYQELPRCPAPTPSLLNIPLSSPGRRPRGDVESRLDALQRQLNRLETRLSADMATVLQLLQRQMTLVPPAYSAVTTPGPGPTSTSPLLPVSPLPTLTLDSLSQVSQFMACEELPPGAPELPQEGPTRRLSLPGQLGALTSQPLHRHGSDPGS
Series [15] has as its target hNav1.5 (Homo sapiens, UniProt Q14524). The series is described as follows: Patch clamp Nav1.5 Quattro. Type of series: cell-based. In outline: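 Each channel was stably expressed in HEK293 cells and tested by patch clamp with a 7-point concentration-response.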
Series [16] concerns Salmonella typhimurium strains TA98 and TA100. Nature of the series: Mini-Ames. Put shortly: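 Histidine-auxotrophic S. typhimurium TA98 and TA100 were exposed to test compound with and without rat liver S9.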
Series [17] has as its system human peripheral blood lymphocytes. The series is described as follows: In vitro human lymphocyte. Type of series: cell-based. Particulars: EDI048: near cytotoxic concentrations. In outline:
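Lymphocytes came from pooled blood of two donors. The assay was run under GLP and OECD guidelines, and micronuclei were scored on slides by fluorescence microscopy.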

Series [18] concerns rat reticulocytes. The series is described as follows: In vivo rat peripheral blood micronucleus assay. In outline:
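Peripheral blood was taken on days 3 and 15, in randomized order, from animals in the 2-week rat toxicology study. Micronucleated reticulocytes were counted by flow cytometry.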

Entries after “also recorded” stand apart in the source; their conditions may differ. Read-outs that look alike come from different tables or passages of the source.

By EC50 is commonly meant the midpoint of the concentration-response curve. Usually IC50 stands for the concentration that gives 50% inhibition. Low readings indicate greater potency, high ones weaker potency. One may read the microsomal CLint as the capacity of the preparation to metabolise the compound, expressed as a volume cleared per time. A higher microsomal CLint goes with rapid turnover. What is called hepatocyte CLint is the rate of metabolic loss divided by the concentration. Low values mean slow turnover, high ones rapid turnover. For orientation: half-life means the time needed for the level to fall by half in the phase considered. The low end stands for rapid decline, the high end for slow decline. One may read the fraction unbound as free concentration divided by total concentration. Low readings indicate extensive binding, high ones weak binding. In general, EC90 refers to the point of the concentration-response curve where the effect stands at 90%.

Chain of hNav1.5 (Q14524 whole entry): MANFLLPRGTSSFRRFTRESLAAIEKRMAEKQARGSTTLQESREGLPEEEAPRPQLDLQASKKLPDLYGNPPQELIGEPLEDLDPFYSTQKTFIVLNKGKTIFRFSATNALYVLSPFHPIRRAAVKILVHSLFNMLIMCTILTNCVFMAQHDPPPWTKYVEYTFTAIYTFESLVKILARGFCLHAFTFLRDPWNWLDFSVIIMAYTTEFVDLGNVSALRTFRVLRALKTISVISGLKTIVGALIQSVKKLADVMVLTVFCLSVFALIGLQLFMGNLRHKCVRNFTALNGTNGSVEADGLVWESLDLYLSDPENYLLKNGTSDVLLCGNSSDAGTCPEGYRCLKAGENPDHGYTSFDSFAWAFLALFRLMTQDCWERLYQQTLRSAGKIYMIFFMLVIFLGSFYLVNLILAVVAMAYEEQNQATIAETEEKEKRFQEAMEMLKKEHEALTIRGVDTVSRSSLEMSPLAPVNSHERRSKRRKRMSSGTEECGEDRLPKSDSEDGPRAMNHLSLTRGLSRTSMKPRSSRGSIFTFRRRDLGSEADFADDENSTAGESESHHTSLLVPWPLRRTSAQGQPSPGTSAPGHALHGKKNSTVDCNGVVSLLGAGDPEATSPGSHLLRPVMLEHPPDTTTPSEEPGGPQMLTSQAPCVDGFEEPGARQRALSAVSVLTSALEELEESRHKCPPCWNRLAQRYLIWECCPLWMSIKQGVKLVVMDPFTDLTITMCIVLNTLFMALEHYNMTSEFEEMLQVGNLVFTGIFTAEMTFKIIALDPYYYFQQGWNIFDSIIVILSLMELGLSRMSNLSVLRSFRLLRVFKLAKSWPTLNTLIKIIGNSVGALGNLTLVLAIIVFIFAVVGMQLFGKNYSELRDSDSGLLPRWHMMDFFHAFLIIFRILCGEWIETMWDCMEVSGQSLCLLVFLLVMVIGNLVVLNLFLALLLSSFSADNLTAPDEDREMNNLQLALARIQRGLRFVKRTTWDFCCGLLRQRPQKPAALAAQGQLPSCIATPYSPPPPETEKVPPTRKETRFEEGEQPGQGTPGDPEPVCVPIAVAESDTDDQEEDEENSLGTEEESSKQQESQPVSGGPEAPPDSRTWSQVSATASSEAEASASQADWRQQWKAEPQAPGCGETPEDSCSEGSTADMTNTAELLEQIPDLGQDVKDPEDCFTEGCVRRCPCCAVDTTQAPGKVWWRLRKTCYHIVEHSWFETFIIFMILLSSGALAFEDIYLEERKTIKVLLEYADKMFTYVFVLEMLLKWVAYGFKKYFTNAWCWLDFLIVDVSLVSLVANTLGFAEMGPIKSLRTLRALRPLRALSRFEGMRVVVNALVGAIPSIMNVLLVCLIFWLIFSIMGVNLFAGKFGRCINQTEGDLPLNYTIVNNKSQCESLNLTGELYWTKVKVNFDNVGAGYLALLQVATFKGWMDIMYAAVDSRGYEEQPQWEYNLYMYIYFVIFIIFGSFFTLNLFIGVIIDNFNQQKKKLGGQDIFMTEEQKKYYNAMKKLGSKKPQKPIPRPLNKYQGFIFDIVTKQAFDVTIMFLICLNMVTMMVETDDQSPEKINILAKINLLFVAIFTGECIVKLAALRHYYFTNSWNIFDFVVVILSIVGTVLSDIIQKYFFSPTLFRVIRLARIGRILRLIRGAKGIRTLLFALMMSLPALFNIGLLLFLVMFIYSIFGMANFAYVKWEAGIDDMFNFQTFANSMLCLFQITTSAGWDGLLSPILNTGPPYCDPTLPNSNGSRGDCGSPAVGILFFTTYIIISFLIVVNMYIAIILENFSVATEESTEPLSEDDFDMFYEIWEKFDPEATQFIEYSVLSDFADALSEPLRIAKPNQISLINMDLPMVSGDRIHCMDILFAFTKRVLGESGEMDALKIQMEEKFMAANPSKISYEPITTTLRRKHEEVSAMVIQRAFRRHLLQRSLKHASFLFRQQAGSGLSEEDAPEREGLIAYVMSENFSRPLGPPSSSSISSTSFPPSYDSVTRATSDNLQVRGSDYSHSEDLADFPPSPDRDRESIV

In the case of `CNC(=O)c1ccc(-c2cnn3ccc(C(=O)N(C)c4ccc(Cl)c(C(=O)OC)c4)cc23)cc1` [EDI048, methyl 2-chloro-5-(N-methyl-3-(4-(methylcarbamoyl)phenyl)pyrazolo[1,5-a]pyridine-5-carboxamido)benzoate], the figures for the concentration for a half-maximal effect (EC50) in series [1] and in [2] (Cryptosporidium hominis) were 50 nM and 50 ± 1 nM, respectively. For the same compound, the IC50 in series [3] was 4 ± 2 nM; in series [12], more than 25000 nM; in series [13] it was 2510 nM; in series [14] it was 8300 nM; in [15], more than 50000 nM. Besides, in series [4], the “PAMPA (% calc fraction absorbed)” value is recorded as 97%. Also, the “Microsomal ER” value in series [5] is 93%. In series [5] (liver microsomes), this compound yielded a microsomal CLint of more than 700 µL/min/mg. Further, the “Hepatocytes ER” value in series [6] stood at 83%. The hepatocyte CLint in series [6] (hepatocytes) is 28.5 µL/min/1e6 cells; in series [7] (hepatocytes) it was more than 231 µL/min/1e6 cells. For the same compound, the half-life in series [7] (hepatocytes) was less than 3 min; in series [8] (Plasma T1/2, mouse plasma) it was 15.3 min; in series [8] (Plasma T1/2, rodent plasma) it was 12 to 15 min; in series [9] (Plasma T1/2, human plasma), more than 240 min. In series [9], the “Plasma T1/2” value is more than 120 min. Also, the fraction unbound was 0.061 in series [10] (plasma) and 0.045 in series [11] (plasma). For the same compound, the Mini-AMES result in series [16] is reported as “Negative”. Further, in series [17], the “In vitro Human lymphocyte MN induction” value is on record as “Positive^d”. For the same compound, in [18], the “In vivo rat reticulocytes MN induction” value is reported as “Negative”.

As for `CN(C(=O)c1ccn2ncc(-c3ccc(C(N)=O)cc3)c2c1)c1ccc(C#N)cn1` [KDU731, 3–(4-carbamoylphenyl)-N-(5-cyanopyridin-2-yl)-N-methylpyrazolo [1,5-a]pyridine-5-carboxamide, reference compound], the EC90 in [1] (Cryptosporidium parvum, HCT-8, read-out: approximate C. parvum CPE assay EC90) is approximately 500 nM. For the same compound, the EC50 stood at 100 nM in series [1] and 130 nM in series [2] (C. hominis). For the same compound, the IC50 was 17 ± 8 nM in series [3]; more than 50000 nM in series [12]; more than 4800 nM in series [13]; 23000 nM in series [14]; more than 50000 nM in series [15]. Moreover, the “PAMPA (% calc fraction absorbed)” value in series [4] was 34.7%. For the same compound, the “Microsomal ER” value in series [5] came out at 48%. For the same compound, in series [5], the “microsomal CLint” value stood at 50 µL/min/mg. Besides, the “Hepatocytes ER” value in [6] is on record as 10%; in series [7], 60%. In [7], this compound gave a Hepatocytes clearance of 12 μl/min/million cells. Also, the half-life in series [7] (hepatocytes) is 57.9 min; in series [8] it was 85.2 min; in series [9], more than 120 min. The “% Plasma protein binding” value in series [10] worked out at 70.8%; in series [11], 79.1%. Further, the Mini-AMES entry in [16] was “Negative”. In series [17], the “In vitro Human lymphocyte MN induction” value was “induce micronuclei; also recorded: Positive”. Also, the “In vivo rat reticulocytes MN induction” value in series [18] is given as “induce micronuclei; also recorded: Positive”.

Source of the values: article PMC11522000 (Nature Microbiology, 2024).
